{"source": "ChEMBL document CHEMBL2424622", "about": "“Development of amino-pyrimidine inhibitors of c-Jun N-terminal kinase (JNK): kinase profiling guided optimization of a 1,2,3-benzotriazole lead” (Bioorg Med Chem Lett, 2013)", "key": {"[1]": {"target": "Serine/threonine-protein kinase MRCK beta (Homo sapiens) (UniProt Q9Y5S2)", "sequence (Q9Y5S2 whole entry)": "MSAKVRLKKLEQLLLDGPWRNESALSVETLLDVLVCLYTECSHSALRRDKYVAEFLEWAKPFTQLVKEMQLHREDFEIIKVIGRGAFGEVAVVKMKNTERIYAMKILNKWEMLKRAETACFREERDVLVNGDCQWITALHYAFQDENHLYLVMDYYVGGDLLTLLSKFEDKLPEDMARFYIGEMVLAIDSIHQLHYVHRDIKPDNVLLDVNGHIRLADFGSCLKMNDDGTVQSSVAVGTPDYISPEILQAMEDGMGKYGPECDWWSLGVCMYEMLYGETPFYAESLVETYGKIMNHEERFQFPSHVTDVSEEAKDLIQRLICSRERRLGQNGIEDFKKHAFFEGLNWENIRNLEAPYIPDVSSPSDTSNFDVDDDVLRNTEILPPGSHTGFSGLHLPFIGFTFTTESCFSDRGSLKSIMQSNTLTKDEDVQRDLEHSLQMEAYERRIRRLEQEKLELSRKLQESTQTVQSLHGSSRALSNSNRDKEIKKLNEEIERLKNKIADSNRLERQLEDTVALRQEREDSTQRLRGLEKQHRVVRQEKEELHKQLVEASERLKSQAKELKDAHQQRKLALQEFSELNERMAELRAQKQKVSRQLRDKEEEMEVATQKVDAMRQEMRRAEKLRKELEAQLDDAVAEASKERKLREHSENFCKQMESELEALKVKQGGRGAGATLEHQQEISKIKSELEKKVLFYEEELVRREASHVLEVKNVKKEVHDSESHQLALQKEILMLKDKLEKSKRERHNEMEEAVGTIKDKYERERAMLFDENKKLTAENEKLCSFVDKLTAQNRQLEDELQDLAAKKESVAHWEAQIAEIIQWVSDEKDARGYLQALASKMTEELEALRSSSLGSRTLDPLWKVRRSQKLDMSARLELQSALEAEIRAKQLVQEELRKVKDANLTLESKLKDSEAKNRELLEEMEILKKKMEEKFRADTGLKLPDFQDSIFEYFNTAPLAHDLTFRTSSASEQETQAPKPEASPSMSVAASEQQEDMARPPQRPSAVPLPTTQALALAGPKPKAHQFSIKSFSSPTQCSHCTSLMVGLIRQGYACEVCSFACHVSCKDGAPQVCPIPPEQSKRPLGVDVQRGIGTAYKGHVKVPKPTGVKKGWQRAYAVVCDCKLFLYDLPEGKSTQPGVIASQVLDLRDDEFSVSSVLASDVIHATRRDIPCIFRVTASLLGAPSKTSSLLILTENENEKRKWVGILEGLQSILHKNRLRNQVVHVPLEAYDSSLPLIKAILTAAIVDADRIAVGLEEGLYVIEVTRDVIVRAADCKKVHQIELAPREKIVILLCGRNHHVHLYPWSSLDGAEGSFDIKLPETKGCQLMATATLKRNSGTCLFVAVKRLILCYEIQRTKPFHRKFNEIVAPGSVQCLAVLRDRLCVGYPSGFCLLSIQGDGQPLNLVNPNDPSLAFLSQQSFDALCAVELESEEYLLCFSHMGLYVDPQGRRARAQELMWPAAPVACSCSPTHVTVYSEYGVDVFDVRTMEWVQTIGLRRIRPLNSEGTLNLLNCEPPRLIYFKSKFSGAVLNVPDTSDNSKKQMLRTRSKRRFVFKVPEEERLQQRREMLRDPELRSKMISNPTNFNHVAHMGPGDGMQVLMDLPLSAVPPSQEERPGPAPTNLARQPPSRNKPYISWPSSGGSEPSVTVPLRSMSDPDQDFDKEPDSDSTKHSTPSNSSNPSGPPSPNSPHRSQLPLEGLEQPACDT", "experiment": "Competitive binding affinity to MRCKB (unknown origin) at 10 uM in presence of ATP relative to control"}, "[2]": {"target": "MAP/microtubule affinity-regulating kinase 3 (Homo sapiens) (UniProt P27448)", "sequence (P27448 whole entry, looked up)": "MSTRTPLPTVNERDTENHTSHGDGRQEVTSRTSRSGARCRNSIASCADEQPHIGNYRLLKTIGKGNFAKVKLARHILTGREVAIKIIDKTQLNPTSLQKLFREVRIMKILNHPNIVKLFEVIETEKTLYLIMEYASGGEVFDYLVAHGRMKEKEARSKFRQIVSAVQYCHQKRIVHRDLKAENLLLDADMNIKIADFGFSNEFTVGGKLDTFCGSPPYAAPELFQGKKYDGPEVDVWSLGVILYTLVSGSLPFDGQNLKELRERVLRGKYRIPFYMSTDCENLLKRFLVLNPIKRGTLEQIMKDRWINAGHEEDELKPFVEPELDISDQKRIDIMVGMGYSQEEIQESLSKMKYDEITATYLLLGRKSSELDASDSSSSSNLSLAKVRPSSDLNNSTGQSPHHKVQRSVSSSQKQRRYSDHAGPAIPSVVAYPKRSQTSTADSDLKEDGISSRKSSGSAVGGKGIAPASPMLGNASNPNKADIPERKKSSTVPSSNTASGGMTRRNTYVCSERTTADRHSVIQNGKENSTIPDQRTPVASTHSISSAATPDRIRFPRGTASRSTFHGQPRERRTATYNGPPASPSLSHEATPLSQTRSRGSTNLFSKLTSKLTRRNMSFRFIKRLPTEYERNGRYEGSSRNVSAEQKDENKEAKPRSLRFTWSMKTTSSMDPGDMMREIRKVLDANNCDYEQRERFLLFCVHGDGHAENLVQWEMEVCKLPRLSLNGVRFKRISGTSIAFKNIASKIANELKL", "experiment": "Competitive binding affinity to MARK3 (unknown origin) at 10 uM in presence of ATP relative to control"}, "[3]": {"target": "Serine/threonine-protein kinase 10 (Homo sapiens) (UniProt O94804)", "sequence (O94804 whole entry, looked up)": "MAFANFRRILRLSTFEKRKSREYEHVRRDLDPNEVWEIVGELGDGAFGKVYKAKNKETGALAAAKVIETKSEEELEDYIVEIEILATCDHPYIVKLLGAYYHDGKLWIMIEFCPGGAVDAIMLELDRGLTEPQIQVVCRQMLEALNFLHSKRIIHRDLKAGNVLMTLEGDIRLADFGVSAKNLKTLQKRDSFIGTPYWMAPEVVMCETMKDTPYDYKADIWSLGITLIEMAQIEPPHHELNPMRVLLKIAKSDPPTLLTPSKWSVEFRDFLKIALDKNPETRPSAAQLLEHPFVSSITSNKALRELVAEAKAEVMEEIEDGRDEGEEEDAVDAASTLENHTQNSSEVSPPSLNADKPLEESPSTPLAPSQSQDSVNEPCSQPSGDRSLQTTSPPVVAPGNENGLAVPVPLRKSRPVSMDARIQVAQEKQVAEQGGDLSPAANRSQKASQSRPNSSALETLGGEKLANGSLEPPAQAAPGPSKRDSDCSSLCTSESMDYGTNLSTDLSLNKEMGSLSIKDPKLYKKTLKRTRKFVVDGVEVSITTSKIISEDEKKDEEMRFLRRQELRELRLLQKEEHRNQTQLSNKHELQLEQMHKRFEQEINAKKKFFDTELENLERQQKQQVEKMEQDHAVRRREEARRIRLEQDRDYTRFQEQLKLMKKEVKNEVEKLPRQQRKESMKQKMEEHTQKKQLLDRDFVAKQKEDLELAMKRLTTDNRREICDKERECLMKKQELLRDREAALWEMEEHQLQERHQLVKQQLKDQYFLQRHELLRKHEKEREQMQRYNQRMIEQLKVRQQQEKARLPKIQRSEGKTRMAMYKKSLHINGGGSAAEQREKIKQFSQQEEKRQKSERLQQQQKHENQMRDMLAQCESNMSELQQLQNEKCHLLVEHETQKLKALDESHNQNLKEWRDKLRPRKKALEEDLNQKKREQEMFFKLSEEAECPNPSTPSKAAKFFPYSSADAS", "experiment": "Competitive binding affinity to LOK (unknown origin) at 10 uM in presence of ATP relative to control"}, "[4]": {"target": "T1, Ephrin type-B receptor 3 (Homo sapiens) (UniProt P54753)", "T1 sequence (whole entry)": "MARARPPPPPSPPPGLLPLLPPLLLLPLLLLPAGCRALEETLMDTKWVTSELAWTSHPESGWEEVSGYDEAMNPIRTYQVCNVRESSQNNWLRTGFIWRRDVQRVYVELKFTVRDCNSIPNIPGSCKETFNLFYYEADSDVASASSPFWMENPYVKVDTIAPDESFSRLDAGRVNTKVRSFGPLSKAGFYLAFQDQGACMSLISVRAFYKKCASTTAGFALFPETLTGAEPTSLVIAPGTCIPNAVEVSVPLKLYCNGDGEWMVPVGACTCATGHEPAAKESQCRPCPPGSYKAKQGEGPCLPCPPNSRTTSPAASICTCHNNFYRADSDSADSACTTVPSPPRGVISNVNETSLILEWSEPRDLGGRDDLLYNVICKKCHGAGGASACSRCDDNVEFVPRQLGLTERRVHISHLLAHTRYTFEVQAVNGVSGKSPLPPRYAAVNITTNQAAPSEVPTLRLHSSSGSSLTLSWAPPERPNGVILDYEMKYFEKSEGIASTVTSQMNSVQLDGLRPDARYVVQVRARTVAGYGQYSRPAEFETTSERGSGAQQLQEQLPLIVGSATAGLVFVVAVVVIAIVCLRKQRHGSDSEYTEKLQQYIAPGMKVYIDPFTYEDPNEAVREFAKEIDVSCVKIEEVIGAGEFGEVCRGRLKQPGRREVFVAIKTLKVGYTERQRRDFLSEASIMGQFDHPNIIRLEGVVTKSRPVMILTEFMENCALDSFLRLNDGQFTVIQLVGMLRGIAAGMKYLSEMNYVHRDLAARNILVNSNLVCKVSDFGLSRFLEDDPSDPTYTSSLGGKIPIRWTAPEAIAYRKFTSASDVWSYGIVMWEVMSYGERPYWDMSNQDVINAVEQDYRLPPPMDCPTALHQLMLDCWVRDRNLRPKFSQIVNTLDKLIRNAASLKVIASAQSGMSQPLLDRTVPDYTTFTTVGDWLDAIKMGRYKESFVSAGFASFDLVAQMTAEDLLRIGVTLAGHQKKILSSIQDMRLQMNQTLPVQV", "experiment": "Competitive binding affinity to EPHB3 (unknown origin) at 10 uM in presence of ATP relative to control", "procedure,_shortened": "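In vitro ATP-site competition binding assay, part of profiling against a diverse panel of 128 kinases. Each compound was tested at a single concentration of 10 µM. Kinome selectivity was summarized as S15 selectivity scores.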"}, "Homo sapiens": {"organism": "Homo sapiens", "experiment": "Competitive binding affinity to EGFR S752 to I759 deletion mutant (unknown origin) at 10 uM in presence of ATP relative to control"}, "[5]": {"target": "RAC-beta serine/threonine-protein kinase (Homo sapiens) (UniProt P31751)", "sequence (P31751 whole entry)": "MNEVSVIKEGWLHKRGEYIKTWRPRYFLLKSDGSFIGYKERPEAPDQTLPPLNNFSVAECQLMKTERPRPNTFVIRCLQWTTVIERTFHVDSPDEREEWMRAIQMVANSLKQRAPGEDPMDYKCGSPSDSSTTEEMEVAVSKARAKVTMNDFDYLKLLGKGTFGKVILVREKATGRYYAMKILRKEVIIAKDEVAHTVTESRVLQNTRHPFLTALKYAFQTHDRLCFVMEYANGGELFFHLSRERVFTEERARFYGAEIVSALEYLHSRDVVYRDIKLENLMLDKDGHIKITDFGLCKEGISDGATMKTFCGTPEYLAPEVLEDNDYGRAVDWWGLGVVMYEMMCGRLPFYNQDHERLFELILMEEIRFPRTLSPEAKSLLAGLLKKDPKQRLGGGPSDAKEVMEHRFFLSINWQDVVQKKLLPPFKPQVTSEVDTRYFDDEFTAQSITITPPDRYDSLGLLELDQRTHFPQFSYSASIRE", "experiment": "Competitive binding affinity to AKT2 (unknown origin) at 10 uM in presence of ATP relative to control"}, "[6]": {"target": "T2, Receptor-interacting serine/threonine-protein kinase 1 (Homo sapiens) (UniProt Q13546)", "T2 sequence (whole entry)": "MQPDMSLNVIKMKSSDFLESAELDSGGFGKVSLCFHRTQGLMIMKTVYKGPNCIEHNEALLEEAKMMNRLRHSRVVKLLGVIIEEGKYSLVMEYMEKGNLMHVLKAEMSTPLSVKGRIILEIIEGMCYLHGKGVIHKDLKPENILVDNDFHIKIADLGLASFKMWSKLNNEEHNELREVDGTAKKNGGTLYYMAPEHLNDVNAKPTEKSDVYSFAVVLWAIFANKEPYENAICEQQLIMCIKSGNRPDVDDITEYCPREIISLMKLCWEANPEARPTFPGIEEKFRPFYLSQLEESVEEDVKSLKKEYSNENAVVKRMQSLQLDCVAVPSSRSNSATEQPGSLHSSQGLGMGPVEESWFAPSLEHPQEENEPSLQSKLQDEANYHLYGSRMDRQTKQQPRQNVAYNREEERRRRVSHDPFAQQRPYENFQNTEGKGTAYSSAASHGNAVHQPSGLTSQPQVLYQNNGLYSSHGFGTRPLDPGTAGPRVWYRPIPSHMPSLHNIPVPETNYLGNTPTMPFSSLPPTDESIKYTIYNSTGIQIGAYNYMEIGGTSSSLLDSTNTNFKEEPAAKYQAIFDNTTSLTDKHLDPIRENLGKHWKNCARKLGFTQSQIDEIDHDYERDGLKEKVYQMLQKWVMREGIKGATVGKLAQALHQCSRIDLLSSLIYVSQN", "experiment": "Competitive binding affinity to RIPK1 (unknown origin) at 10 uM in presence of ATP relative to control"}, "[7]": {"target": "cAMP-dependent protein kinase catalytic subunit beta (Homo sapiens) (UniProt P22694)", "experiment": "Competitive binding affinity to PKAC-beta (unknown origin) at 10 uM in presence of ATP relative to control", "procedure,_shortened": "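In vitro ATP-site competition binding assay across a diverse panel of 128 kinases, with compound tested at a single concentration. Kinase selectivity scores (S15) were calculated from the panel profiles.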"}, "[8]": {"target": "T3, Serine/threonine-protein kinase 4 (Homo sapiens) (UniProt Q13043)", "T3 sequence (whole entry)": "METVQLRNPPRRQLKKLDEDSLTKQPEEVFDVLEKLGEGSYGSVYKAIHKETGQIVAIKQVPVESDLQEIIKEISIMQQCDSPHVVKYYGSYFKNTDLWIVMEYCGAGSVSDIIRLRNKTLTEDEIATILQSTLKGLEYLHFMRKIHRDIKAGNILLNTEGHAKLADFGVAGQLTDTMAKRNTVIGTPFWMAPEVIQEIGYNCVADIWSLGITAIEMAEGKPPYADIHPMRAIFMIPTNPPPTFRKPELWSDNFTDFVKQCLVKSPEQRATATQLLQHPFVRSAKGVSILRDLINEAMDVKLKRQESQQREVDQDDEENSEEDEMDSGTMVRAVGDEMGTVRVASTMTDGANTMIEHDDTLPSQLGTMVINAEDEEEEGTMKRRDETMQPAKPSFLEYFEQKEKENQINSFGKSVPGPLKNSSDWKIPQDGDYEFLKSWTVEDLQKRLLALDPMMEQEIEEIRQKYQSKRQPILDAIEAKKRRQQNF", "experiment": "Competitive binding affinity to STK4 (unknown origin) at 10 uM in presence of ATP relative to control"}}}
{"smiles": "O[C@H]1CC[C@H](Nc2nccc(-n3nnc4ccccc43)n2)CC1", "values": [{"measurement": "inhibition", "setting": "[1]", "value": "< 50", "unit": "%"}, {"measurement": "inhibition", "setting": "[2]", "value": "< 50", "unit": "%"}, {"measurement": "inhibition", "setting": "[3]", "value": "< 50", "unit": "%"}, {"measurement": "inhibition", "setting": "[4]", "value": "< 50", "unit": "%"}, {"measurement": "inhibition", "setting": "Homo sapiens", "value": "< 50", "unit": "%"}, {"measurement": "inhibition", "setting": "[5]", "value": "< 50", "unit": "%"}, {"measurement": "inhibition", "setting": "[6]", "value": "< 50", "unit": "%"}, {"measurement": "inhibition", "setting": "[7]", "value": "< 50", "unit": "%"}]}
{"smiles": "O[C@H]1CC[C@H](Nc2nccc(-n3ncc4ccccc43)n2)CC1", "values": [{"measurement": "inhibition", "setting": "[1]", "value": "< 50", "unit": "%"}, {"measurement": "inhibition", "setting": "[2]", "value": "< 50", "unit": "%"}, {"measurement": "inhibition", "setting": "[3]", "value": "< 50", "unit": "%"}, {"measurement": "inhibition", "setting": "[4]", "value": "< 50", "unit": "%"}, {"measurement": "inhibition", "setting": "Homo sapiens", "value": "< 50", "unit": "%"}, {"measurement": "inhibition", "setting": "[5]", "value": "< 50", "unit": "%"}, {"measurement": "inhibition", "setting": "[6]", "value": "< 50", "unit": "%"}, {"measurement": "inhibition", "setting": "[7]", "value": "< 50", "unit": "%"}]}
{"smiles": "O[C@H]1CC[C@H](Nc2nccc(-c3n[nH]c4ccccc34)n2)CC1", "values": [{"measurement": "inhibition", "setting": "[3]", "value": 88, "unit": "%"}, {"measurement": "inhibition", "setting": "[4]", "value": "< 50", "unit": "%"}, {"measurement": "inhibition", "setting": "Homo sapiens", "value": "< 50", "unit": "%"}, {"measurement": "inhibition", "setting": "[5]", "value": "< 50", "unit": "%"}, {"measurement": "inhibition", "setting": "[7]", "value": "< 50", "unit": "%"}, {"measurement": "inhibition", "setting": "[8]", "value": "< 50", "unit": "%"}]}
{"smiles": "O[C@H]1CC[C@H](Nc2nccc(-n3ccc4ccccc43)n2)CC1", "values": [{"measurement": "inhibition", "setting": "[1]", "value": "< 50", "unit": "%"}, {"measurement": "inhibition", "setting": "[2]", "value": "< 50", "unit": "%"}, {"measurement": "inhibition", "setting": "[3]", "value": "< 50", "unit": "%"}, {"measurement": "inhibition", "setting": "[4]", "value": "< 50", "unit": "%"}, {"measurement": "inhibition", "setting": "Homo sapiens", "value": "< 50", "unit": "%"}, {"measurement": "inhibition", "setting": "[5]", "value": "< 50", "unit": "%"}, {"measurement": "inhibition", "setting": "[6]", "value": "< 50", "unit": "%"}, {"measurement": "inhibition", "setting": "[7]", "value": "< 50", "unit": "%"}]}
{"smiles": "O=C([C@H]1CC[C@H](Nc2nccc(-n3nnc4ccccc43)n2)CC1)N1CCOCC1", "values": [{"measurement": "inhibition", "setting": "[8]", "value": "< 50", "unit": "%"}]}
{"smiles": "N[C@H]1CC[C@H](Nc2nccc(-n3nnc4ccccc43)n2)CC1", "values": [{"measurement": "inhibition", "setting": "[8]", "value": "< 50", "unit": "%"}]}
